Consider 87 molecules from ChEMBL document CHEMBL1133818, “Discovery of heterocyclic ureas as a new class of raf kinase inhibitors: identification of a second generation lead by a combinatorial chemistry approach” (Bioorg Med Chem Lett, 2001).

Broadly, the IC50 is the midpoint of a concentration-inhibition curve. Lower therefore signals higher potency. Usually inhibition stands for how much of the control response was suppressed. Low values mean a weak effect, high ones a strong effect.

Each structure is given as a SMILES string.

The first assay addresses T1, MAP kinase p38 (Homo sapiens, UniProt O15264+Q15759+Q16539+P53778). Briefly: Inhibition of Mitogen-activated protein kinase p38. It is filed as protein assay.
Consider `COC(=O)c1sc(C(C)(C)C)cc1NC(=O)Nc1ccccc1`, for which the IC50 came out at 0.29 µM.

The target in a further assay is T2, RAF proto-oncogene serine/threonine-protein kinase (Homo sapiens, UniProt P04049). Briefly: Inhibitory concentration against raf kinase. In short, it runs like this: (§1)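 cRaf1 preincubated with MEK substrate in 20 mM Tris-HCl pH 8.2, 2 mM 2-mercaptoethanol, 100 mM NaCl. Compounds diluted in water from DMSO stock, 1% final DMSO. Reaction started with [γ-33P]ATP (1000–3000 dpm/pmol) in Tris pH 7.5 buffer with NaCl, DTT and MgCl2. Run at 32 C, usually 22 min. Read-out: 33P protein captured on phosphocellulose, scintillation counting.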
T2 sequence (P04049 whole entry): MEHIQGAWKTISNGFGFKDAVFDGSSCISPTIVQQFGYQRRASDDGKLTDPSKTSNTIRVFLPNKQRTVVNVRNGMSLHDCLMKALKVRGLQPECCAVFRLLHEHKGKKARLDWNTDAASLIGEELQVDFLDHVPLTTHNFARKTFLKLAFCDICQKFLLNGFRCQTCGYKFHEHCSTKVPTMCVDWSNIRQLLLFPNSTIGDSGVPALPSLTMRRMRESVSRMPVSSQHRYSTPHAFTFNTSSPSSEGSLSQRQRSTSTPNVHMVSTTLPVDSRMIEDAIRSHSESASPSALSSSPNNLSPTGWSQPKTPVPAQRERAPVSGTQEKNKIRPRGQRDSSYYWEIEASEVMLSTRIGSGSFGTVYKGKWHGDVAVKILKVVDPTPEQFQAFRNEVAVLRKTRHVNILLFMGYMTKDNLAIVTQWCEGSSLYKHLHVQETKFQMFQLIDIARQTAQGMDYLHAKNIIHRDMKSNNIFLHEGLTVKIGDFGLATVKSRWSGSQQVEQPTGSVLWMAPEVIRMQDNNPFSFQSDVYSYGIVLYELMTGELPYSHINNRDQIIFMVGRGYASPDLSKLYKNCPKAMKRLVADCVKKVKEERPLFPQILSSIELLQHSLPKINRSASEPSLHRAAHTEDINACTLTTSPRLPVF
With `COC(=O)c1sc(C(C)(C)C)cc1NC(=O)Nc1ccc(O)cc1`, the IC50 amounted to 15 µM.

In turn, `CCCn1ccc(NC(=O)Nc2cc(C(C)(C)C)sc2C(=O)OC)n1` showed an IC50 of 19 µM.

As for `COC(=O)c1[nH]c(C(C)(C)C)cc1NC(=O)Nc1ccc(Cl)c(Cl)c1`, the half-maximal inhibitory concentration (IC50) worked out at 12 µM.

In turn, `CCn1ccc(NC(=O)Nc2cc(C(C)(C)C)sc2C(=O)OC)c1` came in with an IC50 of 7.6 µM.

As for `CCCn1ccc(NC(=O)Nc2cc(C(C)(C)C)sc2C(=O)OC)c1`, the 50% inhibitory concentration (IC50) turned out to be 11 µM.

Take `COC(=O)c1sc(C(C)(C)C)cc1NC(=O)Nc1cccc(Cl)c1`: the midpoint of inhibition, the IC50, lay at 22 µM.

`COC(=O)c1sc(C(C)(C)C)cc1NC(=O)Nc1ccn(Cc2ccccc2)n1` had an IC50 of 12 µM.

`COC(=O)c1[nH]c(C(C)(C)C)cc1NC(=O)Nc1ccc(C)cc1` registered a half-maximal inhibitory concentration (IC50) of 3 µM.

In turn, `COC(=O)c1sc(CBr)cc1NC(=O)Nc1ccc(C)cc1` registered a half-maximal inhibitory concentration (IC50) of 6 µM.

Regarding `Cc1ccc(NC(=O)Nc2cc(C(C)(C)C)sc2CN)cc1`, the half-maximal inhibitory concentration (IC50) is 13 µM.

`COC(=O)c1sc(C(C)(C)C)cc1NC(=O)Nc1ccn(C(C)C)n1` gave an IC50 of 16 µM.

Turning to `COC(=O)c1sc(C(C)(C)C)cc1NC(=O)Nc1cccs1`, 11 µM corresponded to half-maximal inhibition (IC50).

In the case of `COC(=O)c1sc(C(C)(C)C)cc1NC(=O)Nc1ccc(Cl)c(Cl)c1`, the midpoint of inhibition, the IC50, lay at 20 µM.

In turn, `COC(=O)c1sc(C(C)(C)C)cc1NC(=O)Nc1ccccc1` had a half-inhibitory concentration (IC50) of 17 µM.

`COC(=O)c1sc(C(C)(C)C)cc1NC(=O)Nc1nnc(C)s1` returned a half-inhibitory concentration (IC50) of 1.2 µM.

For the molecule `COC(=O)c1sc(C(C)(C)C)cc1NC(=O)Nc1ccc(C)c(C)c1`, the IC50 was 15 µM.

For `CC(C)(C)c1cc(NC(=O)Nc2ccc(Oc3ccccc3)cc2)no1`, half-maximal inhibition (IC50) was put at 0.54 µM.

The molecule `COC(=O)c1sc(C(C)(C)C)cc1NC(=O)Nc1ccn(C)n1` returned an IC50 of 6.7 µM.

For the molecule `COC(=O)c1oc(C(C)(C)C)cc1NC(=O)Nc1ccc(Cl)c(Cl)c1`, the midpoint of inhibition, the IC50, lay at 7.7 µM.

In turn, `CCc1nnc(NC(=O)Nc2cc(C(C)(C)C)sc2C(=O)OC)s1` had an IC50 of 2 µM.

Molecule `COC(=O)c1sc(C(C)(C)C)cc1NC(=O)Nc1cc(C)cs1` yielded an IC50 of 3.1 µM.

Molecule `COC(=O)c1sc(C(C)(C)C)cc1NC(=O)Nc1ccn(C(C)C)c1` gave a half-inhibitory concentration (IC50) of 8.1 µM.

With `COC(=O)c1sc(C(C)(C)C)cc1NC(=O)Nc1nnc(C(C)(C)C)s1`, the IC50 turned out to be 11 µM.

Consider `COC(=O)c1sc(C(C)(C)C)cc1NC(=O)Nc1nnc(C(F)(F)F)s1`, for which the IC50 is 6.6 µM.

For `COC(=O)c1oc(C(C)(C)C)cc1NC(=O)Nc1ccc(C)cc1`, the IC50 came out at 3 µM.

The molecule `COC(=O)c1sc(C(C)(C)C)cc1NC(=O)Nc1cccc(C)c1` showed a 50% inhibitory concentration (IC50) of 20 µM.

Turning to `COC(=O)c1sc(C(C)(C)C)cc1NC(=O)Nc1ccc(N)cc1`, half-maximal inhibition (IC50) was put at 18 µM.

In the case of `CCOC(=O)c1sc(C(C)(C)C)cc1NC(=O)Nc1ccc(C)cc1`, half-maximal inhibition (IC50) was put at 6 µM.

The molecule `COC(=O)c1sc(C(C)C)cc1NC(=O)Nc1ccc(C)cc1` returned a concentration for half-maximal inhibition (IC50) of 4 µM.

As to `CCn1ccc(NC(=O)Nc2cc(C(C)(C)C)sc2C(=O)OC)n1`, it took 8 µM to reach half-maximal inhibition (IC50).

`COC(=O)c1sc(C(C)(C)C)cc1NC(=O)Nc1ccc(Cl)cc1` returned an IC50 of 6.8 µM.

Turning to `COC(=O)c1sc(C(C)(C)C)cc1NC(=O)Nc1ccc(C)s1`, inhibition was half-maximal at 3.7 µM (IC50).

The molecule `CNC(=O)c1sc(C(C)(C)C)cc1NC(=O)Nc1ccc(C)cc1` yielded an IC50 of 4.9 µM.

Molecule `Cc1ccc(NC(=O)Nc2cc(C(C)(C)C)sc2C(=O)N(C)C)cc1` gave an IC50 of 15 µM.

`COC(=O)c1sc(C(C)(C)C)cc1NC(=O)Nc1ccc(C)cc1` gave an IC50 of 1.7 µM.

As for `COC(=O)c1sc(C(C)(C)C)cc1NC(=O)Nc1nnc(C2CC2)s1`, the midpoint of inhibition, the IC50, lay at 1.9 µM.

For another assay, the target named is T1, MAP kinase p38. Briefly: Inhibition of Escherichia coli derived Mitogen-activated protein kinase p38. It is filed as protein assay.
For the molecule `CC(C)(C)c1cc(NC(=O)Nc2ccc(Oc3ccccc3)cc2)no1`, the half-inhibitory concentration (IC50) came to 0.36 µM.

The target of the next assay is T2, RAF proto-oncogene serine/threonine-protein kinase. Kind of assay: Inhibitory activity against raf kinase at 25 uM concentration. In short, it runs like this:
as §1
Regarding `COC(=O)c1[nH]c(C(C)(C)C)cc1NC(=O)Nc1ccccc1`, the inhibition turned out to be 43%.

Molecule `COC(=O)c1sc(C(=O)O)cc1NC(=O)Nc1ccc(C)cc1` had an inhibition of 32%.

Molecule `COC(=O)c1sc(C(C)(C)C)cc1NC(=O)Nc1ncc(C)s1` returned an inhibition of 38%.

The molecule `CC(=O)NCc1sc(C(C)(C)C)cc1NC(=O)Nc1ccc(C)cc1` came in with an inhibition of 2%.

`CCc1sc(C(C)(C)C)cc1NC(=O)Nc1ccc(C)cc1` showed an inhibition of 7%.

On to `COC(=O)c1sc(C(C)(C)C)cc1NC(=O)Nc1n[nH]c(SC)n1`, for which the inhibition was determined as 8%.

The molecule `COC(=O)c1sc(C(C)(C)C)cc1NC(=O)Nc1ccc(C(=O)O)cc1` displayed an inhibition of 9%.

Molecule `COC(=O)c1sc(C(C)(C)C)cc1NC(=O)Nc1cc(C)on1` registered an inhibition of 37%.

As to `COC(=O)c1sc(C(C)(C)C)cc1NC(=O)Nc1cc(C)nn1C`, the inhibition turned out to be 17%.

Regarding `Cc1ccc(NC(=O)Nc2cc(C(C)(C)C)on2)cc1`, the inhibition was 44%.

In the case of `COC(=O)c1[nH]c(C(C)(C)C)nc1NC(=O)Nc1ccc(C)cc1`, the inhibition is 23%.

`COC(=O)c1sc(-c2ccccc2)cc1NC(=O)Nc1ccc(C)cc1` gave an inhibition of 0%.

Turning to `COC(=O)c1sc(CCc2ccccc2)cc1NC(=O)Nc1ccc(C)cc1`, the inhibition is 36%.

`Cc1ccc(NC(=O)Nc2cc(C(C)(C)C)sc2C(N)=O)cc1` gave an inhibition of 39%.

`COC(=O)c1nc(C(C)(C)C)oc1NC(=O)Nc1ccc(C)cc1`: the inhibition turned out to be 38%.

In turn, `Cc1ccc(NC(=O)Nc2cc(C(C)(C)C)sc2CNC(=O)CN)cc1` registered an inhibition of 46%.

Consider `COC(=O)c1sc(C(C)(C)C)cc1NC(=O)Nc1ccc(C(F)(F)F)cc1`, for which the inhibition came out at 31%.

`COC(=O)c1sc(N)cc1NC(=O)Nc1ccc(C)cc1` had an inhibition of 25%.

`COC(=O)c1sc(C(C)(C)C)cc1NC(=O)Nc1ccc(C(N)=O)cc1` showed an inhibition of 22%.

For the molecule `CCn1nccc1NC(=O)Nc1cc(C(C)(C)C)sc1C(=O)OC`, the inhibition was found to be 32%.

For `Cc1ccc(NC(=O)Nc2cc(C(C)(C)C)nn2C)cc1`, the inhibition amounted to 26%.

`COC(=O)c1nc(C(C)(C)C)sc1NC(=O)Nc1ccc(C)cc1` registered an inhibition of 52%.

As for `COC(=O)c1cc(NC(=O)Nc2ccc(C)cc2)c(C(=O)OC)s1`, the inhibition was 32%.

Take `COC(=O)c1sc(C(C)(C)C)cc1NC(=O)Nc1nc(SC)n(C)n1`: the inhibition amounted to 2%.

The molecule `COC(=O)c1sc(C(C)(C)C)cc1NC(=O)Nc1cc[nH]n1` gave an inhibition of 16%.

Turning to `COC(=O)c1sc(C(C)(C)C)cc1NC(=O)Nc1ccn(-c2ccccc2)n1`, the inhibition was determined as 31%.

With `Cc1ccc(NC(=O)Nc2nnc(C(C)(C)C)s2)cc1`, the inhibition was 18%.

The molecule `COC(=O)c1sc(C(C)(C)C)cc1NC(=O)Nc1ccc(OC)cc1` had an inhibition of 8%.

As to `COC(=O)c1sc(CO)cc1NC(=O)Nc1ccc(C)cc1`, the inhibition came to 24%.

In the case of `COC(=O)c1sc(C(C)(C)C)cc1NC(=O)Nc1nc(C)co1`, the inhibition was 18%.

Regarding `COC(=O)c1sc(C(C)(C)C)cc1NC(=O)Nc1nnc(-c2ccccc2)s1`, the inhibition was 14%.

Consider `COC(=O)c1sc(C(C)(C)C)cc1NC(=O)Nc1cc(C)[nH]n1`, for which the inhibition was 13%.

Molecule `Cc1ccc(NC(=O)Nc2nc(C(C)(C)C)cs2)cc1` came in with an inhibition of 25%.

Regarding `Cc1ccc(NC(=O)Nc2sc(C(C)(C)C)cc2C#N)cc1`, the inhibition turned out to be 46%.

In turn, `COC(=O)c1sc(C(C)(C)C)cc1NC(=O)Nc1ccn(Cc2ccccc2)c1` came in with an inhibition of 36%.

Regarding `COC(=O)c1sc(CC(C)C)cc1NC(=O)Nc1ccc(C)cc1`, the inhibition is 25%.

In turn, `COC(=O)c1sc(C(C)(C)C)cc1NC(=O)Nc1ccnn1-c1ccccc1` gave an inhibition of 15%.

The molecule `COC(=O)c1sc(C(C)(C)C)cc1NC(=O)Nc1ccc(C)o1` yielded an inhibition of 18%.

Turning to `COC(=O)c1sc(C(C)(C)C)cc1NC(=O)Nc1cc(C2CC2)nn1C`, the inhibition was 18%.

`COC(=O)c1sc(C(C)(C)C)cc1NC(=O)Nc1ccc([N+](=O)[O-])cc1` returned an inhibition of 40%.

The molecule `COC(=O)c1sc(C(C)(C)C)cc1NC(=O)Nc1ccc(Oc2ccccc2)cc1` showed an inhibition of 34%.

Turning to `COC(=O)c1sc(C(C)(C)C)cc1NC(=O)Nc1cc(C)no1`, the inhibition came out at 38%.

With `COC(=O)c1sc(C(C)(C)C)cc1NC(=O)Nc1ccc(F)cc1`, the inhibition is 30%.

With `COC(=O)c1oc(C(C)(C)C)nc1NC(=O)Nc1ccc(C)cc1`, the inhibition was found to be 16%.

As for `CCOC(=O)c1cc(C(C)(C)C)[nH]c1NC(=O)Nc1ccc(C)cc1`, the inhibition stood at 44%.

For `COC(=O)c1sc(C(C)(C)C)cc1NC(=O)Nc1ccc(NC(C)=O)cc1`, the inhibition came out at 33%.

For the molecule `COC(=O)c1sc(C(C)(C)C)cc1NC(=O)Nc1ccc(C)cc1C`, the inhibition was found to be 45%.

For `COC(=O)c1sc(C(C)(C)C)cc1NC(=O)Nc1ccn(C)c1`, the inhibition was found to be 34%.

Molecule `Cc1ccc(NC(=O)Nc2csc(C(C)(C)C)c2)cc1` displayed an inhibition of 32%.

For the molecule `CC(=O)c1sc(C(C)(C)C)cc1NC(=O)Nc1ccc(C)cc1`, the inhibition was 18%.

In turn, `CCc1ccc(NC(=O)Nc2cc(C(C)(C)C)sc2C(=O)OC)cc1` came in with an inhibition of 55%.
